Assay outcomes as filed in PubChem BioAssay.
Rows were chosen to be rich in hits. Some 4.4% of all compounds tested hit in one or more screens of this group.
HTR2A ag: mouse HTR2A agonism via beta-arrestin recruitment; actives 0.66% (n = 360,000); CHO-K1 mHTR2A beta-arrestin complementation, luminescence; percent of 30 µM serotonin response; P35363; activation, % at 7.6 µM;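 active = activation above a run cutoff, the mean activation of all tested compounds plus 3 SD, cut at about 14% in these data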
Target sequence (P35363 whole entry, looked up): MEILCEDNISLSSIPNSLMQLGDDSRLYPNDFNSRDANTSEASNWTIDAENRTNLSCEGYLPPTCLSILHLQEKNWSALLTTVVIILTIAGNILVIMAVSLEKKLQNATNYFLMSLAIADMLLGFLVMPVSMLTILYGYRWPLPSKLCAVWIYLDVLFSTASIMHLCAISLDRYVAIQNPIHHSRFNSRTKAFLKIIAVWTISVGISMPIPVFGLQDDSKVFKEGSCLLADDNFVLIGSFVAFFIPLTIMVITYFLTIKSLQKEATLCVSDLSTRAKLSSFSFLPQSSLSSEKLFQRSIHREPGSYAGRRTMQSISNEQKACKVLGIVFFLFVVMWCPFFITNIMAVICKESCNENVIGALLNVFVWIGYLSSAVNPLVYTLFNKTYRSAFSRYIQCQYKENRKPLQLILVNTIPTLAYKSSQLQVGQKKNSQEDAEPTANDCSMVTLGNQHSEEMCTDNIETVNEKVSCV
AHR activator: human AHR activation; P35869; AHR-responsive luciferase reporter cells, luminescence; activation, % at 5 µM; actives 2.5% (n = 320,000); AID 2796; in the data active = activation above about 47%
AI-2 QS modul: modulators of Vibrio harveyi AI-2 quorum sensing system | Vibrio harveyi JMH597 AI-2 luminescence/OD600 ratio, 9 h; stronger effect = lower value; strain lacks LuxN and CqsS sensors; 0 = neutral-control median | activity change, % at 7.5 µM | actives 0.4% (n = 300,000) | AID 2094; in the data active = activity change below about -75%, passing the limit was not always enough; inconclusive = no clear call, values can overlap the other calls;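 also: luminescence divided by OD600 gain over 9 h not by final OD600 alone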
bovine MsrA act: activators of bovine methionine sulfoxide reductase A | purified bovine MsrA, absorbance read-out | activation, % at 10.6 µM | actives 0.3% (n = 360,000) | AID 602163; in the data active = activation above about 7.5%
MsrA inh: inhibitors of bovine MsrA. purified bovine MsrA, absorbance read-out. inhibition, % at 15.5 µM. actives 0.75% (n = 360,000); in the data active = inhibition above about 4.5%
Tb MetRS inh: blocks T. brucei methionyl-tRNA synthetase activity. actives 0.4% (n = 360,000). purified T. brucei MetRS, ATP depletion, Kinase-Glo luminescence. inhibition, % at 11.9 µM;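 active = inhibition above a per-plate cutoff of the control wells' mean inhibition plus 3 SD, cut at about 5.5% in these data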
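Test system – parasite MetRS enzyme · Reagent – substrates ATP, L-methionine and bulk Escherichia coli tRNA · Doses – 11.9 µM compound single dose, 0.9% DMSO · Times – 15 min enzyme-compound preincubation, 2 h reaction, 10 min detection, 25 °C · Signal – Kinase-Glo luminescence, ATP depletion format · Controls – DMSO-only wells as low control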
MsrA act confirm: bovine methionine sulfoxide reductase A activation confirmed. shares compounds with bovine MsrA act. purified bovine MsrA, absorbance read-out. activation, % at 10.6 µM. actives 12% (n = 1,000). AID 602270; in the data active = activation above about 4%;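 also: enzyme coupled to thioredoxin and thioredoxin reductase with NADPH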
MOR ag counter: counter-screen for mouse HTR2A agonists: human mu opioid receptor agonists. shares compounds with HTR2A ag. U2OS OPRM1 beta-arrestin PathHunter, luminescence; DMSO 0%, DAMGO 9.3 µM 100%. activation, % at 9.3 µM. actives 5.3% (n = 2,300);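 active = mean activation above the mean of DMSO-only wells plus 3 SD, cut at about 0.5% in these data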
m5-HT2A ag conf: mouse HTR2A agonism confirmed; shares compounds with HTR2A ag; CHO-K1 PathHunter beta-arrestin recruitment, luminescence; DMSO 0%, 30 µM serotonin 100%; activation, % at 7.6 µM; actives 19% (n = 2,300); AID 624381;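 active = mean activation across triplicates above the hit threshold derived in the original primary screen, cut at about 15% in these data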
TbMetRS confirm: confirmation of Trypanosoma brucei MetRS inhibitors. shares compounds with Tb MetRS inh. T. brucei MetRS enzyme, luminescence (ATP depletion). inhibition, % at 11.9 µM. actives 93% (n = 1,400). AID 624412; in the data active = inhibition above about 7%
Jurkat cytotox: kills Jurkat cells in T. brucei MetRS counterscreen. actives 12% (n = 1,400). AID 624413. shares compounds with Tb MetRS inh. inhibition, % at 8.3 µM. Jurkat cells viability, ATP luminescence; in the data active = inhibition above about 15%
TbMetRS FP orth: orthogonal test for Trypanosoma brucei MetRS inhibitors; shares compounds with Tb MetRS inh; purified T. brucei MetRS, fluorescence polarization; inhibition, % at 11.9 µM; actives 44% (n = 1,400); in the data active = inhibition above about 17%
Large screens that a line does not name were inactive (follow-up assays come after a bar, where shown).

COc1cc(/C=N/Nc2ccc(Cl)c(C(=O)O)c2)ccc1OC(=O)c1ccc(F)cc1	none
O=C(NCCCN1CCOCC1)c1cc(S(=O)(=O)N2CCCCC2)ccc1Cl	none (no result: AHR activator, AI-2 QS modul)
O=C(CCNS(=O)(=O)c1cccc2nonc12)Nc1ccc(Cl)cc1	bovine MsrA act 13, Tb MetRS inh 10 | MsrA act confirm inactive | TbMetRS confirm 21 | Jurkat cytotox inactive | TbMetRS FP orth inactive
CN(C(=O)c1cccc(NC(=O)Cc2ccc(NC(=O)C3CCN(C(=O)C4CCC4)CC3)cc2)c1)C1CC1	none (no result: AHR activator, AI-2 QS modul)
O=C(OCC(=O)c1c[nH]c2ccccc12)c1ccc([N+](=O)[O-])s1	AI-2 QS modul -99, bovine MsrA act 16, Tb MetRS inh 10 | MsrA act confirm 6.6 | TbMetRS confirm 23 | Jurkat cytotox inactive | TbMetRS FP orth inactive
CC(=O)Nc1ccc(S(=O)(=O)N2c3ccccc3NC(=O)CC2C)c(Cl)c1 (stereo not drawn)	HTR2A ag 17, bovine MsrA act 12 | MsrA act confirm inactive | MOR ag counter inactive | m5-HT2A ag conf inactive
CC(C)CNc1nc(=S)nc(N(C)C)[nH]1	bovine MsrA act 8.3 | MsrA act confirm 4.2
O=C(O)c1cc(S(=O)(=O)N2CCN(C(=O)c3ccco3)CC2)c(Cl)cc1Cl	none
CC(C)n1ncc(N2CCOCC2)c(Cl)c1=O	none
c1ccc(-c2nnc3sc(-c4ccncc4)nn23)cc1	none
CCOC(=O)c1c(C)[nH]c(C)c1C(=O)COC(=O)c1ccc([N+](=O)[O-])s1	none (no result: AI-2 QS modul)
CC(=O)c1c(C)[nH]c(C(=O)Nc2cccc(C(F)(F)F)c2)c1C	none
Cc1cc(=S)[nH]c(=S)[nH]1	bovine MsrA act 10.3 | MsrA act confirm 8.2
CCOc1ccc(-c2nc(-c3ccc(OC)cc3)no2)cc1OCC	bovine MsrA act 7.9 | MsrA act confirm inactive
CC(C)Cn1[nH]c2c3c(ccc2c1=O)C(=O)c1ccccc1C3=O	bovine MsrA act 7.8 (no result: MsrA inh) | MsrA act confirm inactive
Cc1ccc(C(=O)ON=C2CCN(S(=O)(=O)c3ccccc3)CC2)cc1	bovine MsrA act 7.7 | MsrA act confirm inactive
COc1ccc(CN2C(=O)[C@H]3Cc4c([nH]c5ccccc45)C(C)(C)N3C2=O)cc1	none
CC[n+]1ccc(C[n+]2ccccc2)c2ccccc21	bovine MsrA act 11 (no result: AI-2 QS modul) | MsrA act confirm inactive
COc1ccc(CN(C2CCCC2)S(=O)(=O)c2cc(Br)ccc2Br)c(OC)c1	none (no result: HTR2A ag, AHR activator, AI-2 QS modul, bovine MsrA act, Tb MetRS inh)
CC(=O)NCc1ccc(S(=O)(=O)N2CCCN(C)CC2)cc1	none
CCCCOCCCNC(=O)C[C@@H]1C[C@@]2(C(=O)OC)CC(C)(C)CC=C2N(Cc2ccco2)C1=O	none (no result: AHR activator, AI-2 QS modul, bovine MsrA act)
O=C1C(=O)c2cccnc2-c2ncccc21	bovine MsrA act 95, Tb MetRS inh 15 (no result: AHR activator, AI-2 QS modul) | MsrA act confirm 76 | TbMetRS confirm 9.7 | Jurkat cytotox 97 | TbMetRS FP orth inactive
NC1=C(Cl)C(=O)c2ccccc2C1=O	HTR2A ag 17, bovine MsrA act 18 (no result: AHR activator, AI-2 QS modul) | MsrA act confirm 12 | MOR ag counter inactive | m5-HT2A ag conf inactive
Cc1oc(-c2ccccc2F)nc1CS(=O)CC(=O)NC1CCCCC1 (stereo not drawn)	none
O=C(NS(=O)(=O)c1cccc(F)c1)[C@H]1O[C@@H](n2ccc(=O)[nH]c2=O)[C@H](O)[C@@H]1O	none (no result: HTR2A ag, AHR activator, AI-2 QS modul, bovine MsrA act, Tb MetRS inh)
CC1=C(C(=O)OC(C)C)C(c2cccc(F)c2)N2C(=O)C(C)SC2=N1 (stereo not drawn)	bovine MsrA act 9.8 | MsrA act confirm inactive
Cc1ccc(S(=O)(=O)N2CCCC2CNC(=O)C(=O)Nc2ccc(F)cc2F)cc1 (stereo not drawn)	none
CCCN(C)C1CN(Cc2cn(Cc3ccc(OC)cc3)nn2)S(=O)(=O)C1 (stereo not drawn)	none (no result: AHR activator, AI-2 QS modul)
Cc1cc2nc(/C(C#N)=C\c3ccc(-c4ccccc4C(=O)O)o3)[nH]c2cc1C	none
CC(C)[C@H](NC(=O)CC1CCCC1)C(=O)N1CCC[C@H]1C(=O)NCCc1ccccc1Cl	none (no result: HTR2A ag, AHR activator, AI-2 QS modul, bovine MsrA act, Tb MetRS inh)
O=C(NC1(C(F)(F)F)N=C2SCCN2C1=O)C1CCCCC1 (stereo not drawn)	bovine MsrA act 7.8 | MsrA act confirm inactive
CC(C)C[C@H]1CNC(=O)C(=O)N1C[C@@H]1CCCN1C[C@H](Cc1ccccc1)N1C[C@H](Cc2ccccc2)N(CC2CCCCC2)C(=O)C1=O	bovine MsrA act 7.9 (no result: AHR activator, AI-2 QS modul) | MsrA act confirm inactive
COc1ccc(-c2csc(NC(=O)c3ccccc3NS(=O)(=O)c3ccc(F)c(F)c3)n2)cc1	HTR2A ag 18, bovine MsrA act 15 | MsrA act confirm inactive | MOR ag counter inactive | m5-HT2A ag conf 24
Cc1ccccc1OCCSc1nnc(-c2ccncc2)n1C	none
O=C(NNC(=S)NC(=O)c1ccc(F)cc1)c1cccnc1	none
CCOC(=O)c1ccccc1NC(=O)CSc1nnc(COc2ccccc2C)n1C	bovine MsrA act 9.0 | MsrA act confirm inactive
